The values below come from publication PMC7669743 (Inorganic chemistry, 2020).

Data set [1] relates to SK-MEL-28 malignant melanoma cells. Kind of data set: Dark cytotoxicity and photocytotoxicity in normoxia. The format is cell-based, human.
For another data set, the system named is SK-MEL-28 cells. Kind of data set: Dark cytotoxicity and photocytotoxicity in hypoxia. The format is cell-based, human. The following applies: for EC50: read-out: dark EC50 in hypoxia, hypoxia 1% O2, dark. The essentials: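 SK-MEL-28 melanoma cells, 10,000 per well, pre-incubated 2–3 h at 1% O2 (5% CO2, 37 °C). Dosed 1 nM–300 μM, held 21–26 h at 1% O2, then film-sealed and given dark or light treatment. Cells returned to normoxia for 2 days, then resazurin (~60 μM final) for 4 h. EC50 came from zero-bottom log-logistic fits, PI as dark/light EC50.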

The nature of data set [2]: Solubility in high ionic strength aqueous media. The format is physicochemical. The settings on record: for solubility in high ionic strength aqueous media: fully soluble; for solubility in aqueous media relative to the dmb analogs: high ionic strength aqueous media, in words.
Data set [3] can be described thus: Singlet oxygen sensitization quantum yield. The settings on record: acetonitrile. The format is physicochemical. The essentials: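 PF6- salts were used at 5–20 μM in acetonitrile distilled over calcium hydride, air-saturated. The 1O2 phosphorescence band (~1276 nm) was integrated using NIR PMT detection. Quantum yield was calculated by relative actinometry against [Ru(bpy)3]2+ (Φ = 0.56, aerated MeCN), using emission integrals and absorbance at the excitation wavelength. The refractive-index ratio was 1 because both solutions were in acetonitrile.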

The subject of the next data set is female C57BL/6J mice. Nature of the data set: Maximum tolerated dose. The following applies: intraperitoneal, doses 25–200 mg kg^−1, 2-week observation.
The nature of a further data set: Lipophilicity. The format is physicochemical. The following applies: pH 7.4, phosphate buffer / 1-octanol, chloride salts. The essentials: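 Modified shake-flask method. 10 mM saline-free phosphate buffer (pH 7.4) and 1-octanol were mutually pre-saturated at 1:4 by shaking at 230 rpm for 24 h (~20 °C). Chloride salts at 50 μM in saturated octanol plus saturated buffer (1:1) were shaken 200 times and centrifuged (~10,000 × g, 2 min). Each phase was read by absorbance at its longest-wavelength maximum (400–600 nm) against a standard curve. Log D is the log of the octanol/buffer concentration ratio.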

Data set [4] has as its system amelanotic SK-MEL-28 human cells. Nature of the data set: Fluence dependence of photocytotoxicity in normoxia. The format is cell-based.
For data set [5] the following is noted: cited from earlier work.
The conditions of data set [6]: cited from earlier work. The source holds these as a separate data set.
[7] abbreviates: read-out: light EC50, visible light, visible 400–700 nm, 100 J cm^−2, ~20 mW cm^−2.
Setting [8] is: read-out: dark EC50, dark (sham) treatment, SK-MEL-28.

Like-named read-outs stand apart in the source and are kept apart here. Marks after values point to notes of the source that are not given here.

Turning to [Os(dmb)2(IP-4T)]Cl2 [2–4T], the EC50 in data set [1] (setting [7]) worked out at 0.071 µM. This compound also registered a PIgreen in hypoxia with SK-MEL-28 cells (hypoxia 1% O2, green light) of 15. The “solubility in high ionic strength aqueous media” value in data set [2] is at least 1200 µM. Besides, the “singlet oxygen quantum yield ΦΔ” value in data set [3] was found to be 56%. In addition, the “maximum tolerated dose (MTD)” value with female C57BL/6J mice was at least 200 mg/kg.

In the case of [Os(bpy)2(IP-3T)]Cl2 [1–3T], the EC50 in data set [1] (setting [8]) was 45.8 µM; with SK-MEL-28 cells, 71.9 µM. The “log Do/w” value in “Lipophilicity” is “amphiphilic”. For the same compound, the “solubility in aqueous media relative to the dmb analogs” value in data set [2] is recorded as “less soluble”.

With [Os(bpy)2(IP-4T)]Cl2 [1–4T], in data set [1] (green 523 nm, ratio of dark to light EC50), the “phototherapeutic index PIgreen” value is on record as 6700. Besides, the EC50 in data set [1] (setting [8]) was 71.9 µM; in data set [1] (read-out: light EC50, green light, green 523 nm, 100 J cm^−2), about 0.01 µM; in data set [1] (read-out: light EC50, red light, red 633 nm, 100 J cm^−2), about 0.01 µM; in data set [1] (setting [7]), 0.00131 µM; with SK-MEL-28 cells, 55.3 µM. In addition, the “phototherapeutic index PIvis” value in data set [1] (visible light, ratio of dark to light EC50) is given as 55,000. In the data set with SK-MEL-28 cells (hypoxia 1% O2, across the three light conditions), the “phototherapeutic index (PI) in hypoxia” value is about 70. For the same compound, the “fold improvement over 2–4T” value in data set [4] (PDT dose product EC50, normoxia) is at least 5 fold. Moreover, in data set [4] (normoxia, 10 J cm^−2, both wavelengths (523 and 633 nm)), the “photocytotoxic activity at the lowest tested fluence” value is “Submicromolar”. The “solubility in aqueous media relative to the dmb analogs” value in data set [2] is listed as “less soluble”. In data set [3], the “singlet oxygen quantum yield ΦΔ” value is on record as 70%. Moreover, the “maximum tolerated dose (MTD)” value with female C57BL/6J mice was at least 200 mg/kg.

With [Os(phen)2(IP-4T)]Cl2, in data set [5] (hypoxia, visible light), the PIvis in hypoxia was 90.

In the case of [Os(dmb)2(IP-3T)]Cl2 [2–3T], the “solubility in high ionic strength aqueous media” value in data set [2] was at least 1200 µM.

With `[Ru+2].c1ccc(-c2ccccn2)nc1.c1ccc(-c2ccccn2)nc1.c1ccc(-c2ccccn2)nc1` [[Ru(bpy)3]^2+], the “singlet oxygen quantum yield ΦΔ of the standard” value in data set [6] (aerated MeCN) is listed as 0.56.

As for `Cc1cccc(-c2cccc(C)n2)n1.Cc1cccc(-c2cccc(C)n2)n1.[Cl-].[Cl-].[Ru+2].c1ccc2c(-c3nc4c5cccnc5c5ncccc5c4[nH]3)cccc2c1` [[Ru(6,6′-dmb)2(1-NIP)]Cl2], the “PI (PIvis) in hypoxia” value in [5] (1% O2, visible light) is on record as 15.

`[Os+2].c1ccc(-c2ccccn2)nc1.c1ccc(-c2ccccn2)nc1.c1ccc(-c2ccccn2)nc1` [[Os(bpy)3]^2+, [Os(bpy)3]Cl2, reference compound]: the EC50 in [1] (setting [8]) is over 100 µM. Moreover, the “singlet oxygen quantum yield ΦΔ” value in data set [6] (acetonitrile, room temperature, excitation 479 nm, literature value ref 83) is listed as 0.22 (479)^a.

Regarding “[Os(dmb)3](Cl)2 [[Os(dmb)3]^2+, reference compound]”, the EC50 in data set [1] (setting [8]) was over 100 µM.

Regarding [Os(bpy)2(IP-2T)]Cl2 [1–2T], the values for the EC50 (in data set [1] (setting [8]); with SK-MEL-28 cells) were 42.2 µM and 76.9 µM, respectively.
